According to ChEMBL document CHEMBL5046221, “Identification of Pyrimidine-Based Lead Compounds for Understudied Kinases Implicated in Driving Neurodegeneration” (J Med Chem, 2022):
Calls of active or inactive are those of the source. No cut-off for these calls is given here.

Columns and labels:
[1] = Inhibition of human TTBK1 (1 to 479 residues) using Casein as substrate measured after 40 mins in presence of [gamma33P]ATP by scintillation counting method
Outline: (§1)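 Eurofins radiometric kinase assay run at ATP equal to Km for each kinase. 9-point dose–response in duplicate gives the IC50.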

[2] = Kinetic solubility of compound in PBS at pH 7.4 incubated for 24 hrs by chemiluminscent nitrogen detection method; format: physicochemical; conditions: buffer, pH 7.4, 24 h
Outline: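 Filtrates were quantified by total chemiluminescent nitrogen determination against a calibration curve, with correction for background nitrogen from DMSO and medium.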

[3] = Effective permeability in PBS at 7.4 incubated for 5 hrs by PAMPA analysis; format: ADME; conditions: pH 7.4, 5 h
Outline: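 PAMPA: DMSO stocks were diluted in PBS pH 7.4 and placed in the donor compartment, with PBS pH 7.4 in the acceptor, for 5 h. Both compartments were quantified by CLND against a calibration curve, with background nitrogen correction. Effective permeability was calculated from donor and acceptor concentrations using measured rather than assumed solubility.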

[4] = biological target: High affinity nerve growth factor receptor (Homo sapiens, UniProt P04629); assay: Inhibition of human TrkA (440 to end residues) using KKKSPGEYVNIEFG as substrate measured after 40 mins in presence of [gamma33P]ATP by scintillation counting method; outline: as §1
[5] = biological target: T1, MAP/microtubule affinity-regulating kinase 4 (Homo sapiens, UniProt Q96L34); assay: Displacement of tracer K5 from NLuc fused MARK4 (unknown origin) expressed in HEK293 cells by NanoBRET assay; format: cell-based
T1 sequence (Q96L34 whole entry): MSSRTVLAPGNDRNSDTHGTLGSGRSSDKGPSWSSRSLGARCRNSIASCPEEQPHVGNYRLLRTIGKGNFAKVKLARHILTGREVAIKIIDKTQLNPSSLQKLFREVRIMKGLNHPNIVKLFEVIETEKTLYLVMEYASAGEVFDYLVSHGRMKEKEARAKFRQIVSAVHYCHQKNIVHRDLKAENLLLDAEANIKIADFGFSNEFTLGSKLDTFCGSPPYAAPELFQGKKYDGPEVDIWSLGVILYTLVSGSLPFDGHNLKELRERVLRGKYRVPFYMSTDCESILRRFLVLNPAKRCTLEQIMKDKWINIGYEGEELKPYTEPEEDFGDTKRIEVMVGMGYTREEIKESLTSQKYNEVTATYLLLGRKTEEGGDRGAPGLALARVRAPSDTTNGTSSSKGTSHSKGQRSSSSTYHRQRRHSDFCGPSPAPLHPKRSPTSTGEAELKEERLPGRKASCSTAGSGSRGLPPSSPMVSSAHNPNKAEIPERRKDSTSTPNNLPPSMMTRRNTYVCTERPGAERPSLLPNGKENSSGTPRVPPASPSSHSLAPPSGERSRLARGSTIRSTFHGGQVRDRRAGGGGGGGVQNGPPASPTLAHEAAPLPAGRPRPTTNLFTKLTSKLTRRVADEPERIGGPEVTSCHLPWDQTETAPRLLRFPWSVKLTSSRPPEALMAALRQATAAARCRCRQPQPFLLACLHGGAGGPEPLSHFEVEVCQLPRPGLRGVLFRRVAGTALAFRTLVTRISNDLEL

[6] = biological target: T2, Serine/threonine-protein kinase 17A (Homo sapiens, UniProt Q9UEE5); assay: Displacement of tracer K9 from NLuc fused DRAK1 (unknown origin) expressed in HEK293 cells by NanoBRET assay; format: cell-based
T2 sequence (Q9UEE5 whole entry): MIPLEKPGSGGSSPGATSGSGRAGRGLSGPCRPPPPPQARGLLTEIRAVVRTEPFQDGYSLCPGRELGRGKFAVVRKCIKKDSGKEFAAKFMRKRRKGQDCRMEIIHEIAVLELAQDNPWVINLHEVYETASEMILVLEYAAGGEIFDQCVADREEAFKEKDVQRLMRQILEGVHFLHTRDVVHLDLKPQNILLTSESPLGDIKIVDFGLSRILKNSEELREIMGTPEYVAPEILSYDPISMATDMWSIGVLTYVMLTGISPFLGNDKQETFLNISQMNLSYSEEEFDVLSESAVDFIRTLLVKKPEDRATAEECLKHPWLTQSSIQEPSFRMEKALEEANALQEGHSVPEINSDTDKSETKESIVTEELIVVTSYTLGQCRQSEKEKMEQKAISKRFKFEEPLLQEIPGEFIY

[7] = biological target: Aurora kinase B (Homo sapiens) (UniProt Q96GD4); assay: Inhibition of full length recombinant human AURKB using AKRRRLSSLRA as substrate at 1 uM incubated for 40 mins in presence of [gamma-33P-ATP] by radiometric scintillation assay relative to control
Outline: (§2)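 Eurofins radiometric kinase assay with ATP at Km for each kinase. Compound was tested at a single 1 μM concentration in duplicate, and the result is reported as percent of control.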

[8] = biological target: BMP-2-inducible protein kinase (Homo sapiens, UniProt Q9NSY1); assay: Inhibition of 1recombinant human BMP2K using myelin basic protein as substrate incubated for 120 mins in presence of [gamma-33P-ATP] by radiometric scintillation assay
[9] = biological target: T3, Serine/threonine-protein kinase TBK1 (Homo sapiens, UniProt Q9UHD2); assay: Displacement of tracer K5 from NLuc fused TBK1 (unknown origin) expressed in HEK293 cells by NanoBRET assay; format: cell-based
T3 sequence (Q9UHD2 whole entry): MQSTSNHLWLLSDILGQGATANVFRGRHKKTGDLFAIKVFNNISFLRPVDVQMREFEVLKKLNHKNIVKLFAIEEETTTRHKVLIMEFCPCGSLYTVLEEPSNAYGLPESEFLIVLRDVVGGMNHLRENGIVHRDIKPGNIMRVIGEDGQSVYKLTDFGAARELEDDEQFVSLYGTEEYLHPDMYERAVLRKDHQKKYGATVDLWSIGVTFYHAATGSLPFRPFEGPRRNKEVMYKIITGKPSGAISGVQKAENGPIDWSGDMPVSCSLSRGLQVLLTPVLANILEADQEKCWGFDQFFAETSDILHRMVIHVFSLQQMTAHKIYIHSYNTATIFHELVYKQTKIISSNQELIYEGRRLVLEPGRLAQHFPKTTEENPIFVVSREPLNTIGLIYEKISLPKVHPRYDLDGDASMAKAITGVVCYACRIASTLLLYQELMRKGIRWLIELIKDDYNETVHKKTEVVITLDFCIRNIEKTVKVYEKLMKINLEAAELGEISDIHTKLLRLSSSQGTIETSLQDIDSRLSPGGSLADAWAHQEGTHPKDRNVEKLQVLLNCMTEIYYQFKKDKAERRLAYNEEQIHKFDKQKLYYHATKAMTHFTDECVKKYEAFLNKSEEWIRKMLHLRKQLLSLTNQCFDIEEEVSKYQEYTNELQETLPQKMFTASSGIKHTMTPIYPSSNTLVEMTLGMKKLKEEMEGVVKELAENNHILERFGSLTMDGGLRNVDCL
Outline: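 HEK293 cells grown in DMEM with 10% FBS at 37 °C, 5% CO2. NanoBRET assay run in dose–response per manufacturer's protocol with tracer K-5 at 0.5 μM. SEM calculated for assays run more than once.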

[10] = biological target: Tyrosine-protein kinase JAK2 (Homo sapiens) (UniProt O60674); assay: Inhibition of recombinant human JAK2 (808 to end residues) using KTFCGTPEYLAPEVRREPRILSEEEQEMFRDFDYIADWC as substrate at 1 uM incubated for 40 mins in presence of [gamma-33P-ATP] by radiometric scintillation assay relative to control; outline: as §2
[11] = biological target: T4, MAP/microtubule affinity-regulating kinase 3 (Homo sapiens, UniProt P27448); assay: Displacement of tracer K9 from NLuc fused MARK3 (unknown origin) expressed in HEK293 cells by NanoBRET assay; format: cell-based
Target sequence in this assay (P27448 whole entry, the tested form may be a part): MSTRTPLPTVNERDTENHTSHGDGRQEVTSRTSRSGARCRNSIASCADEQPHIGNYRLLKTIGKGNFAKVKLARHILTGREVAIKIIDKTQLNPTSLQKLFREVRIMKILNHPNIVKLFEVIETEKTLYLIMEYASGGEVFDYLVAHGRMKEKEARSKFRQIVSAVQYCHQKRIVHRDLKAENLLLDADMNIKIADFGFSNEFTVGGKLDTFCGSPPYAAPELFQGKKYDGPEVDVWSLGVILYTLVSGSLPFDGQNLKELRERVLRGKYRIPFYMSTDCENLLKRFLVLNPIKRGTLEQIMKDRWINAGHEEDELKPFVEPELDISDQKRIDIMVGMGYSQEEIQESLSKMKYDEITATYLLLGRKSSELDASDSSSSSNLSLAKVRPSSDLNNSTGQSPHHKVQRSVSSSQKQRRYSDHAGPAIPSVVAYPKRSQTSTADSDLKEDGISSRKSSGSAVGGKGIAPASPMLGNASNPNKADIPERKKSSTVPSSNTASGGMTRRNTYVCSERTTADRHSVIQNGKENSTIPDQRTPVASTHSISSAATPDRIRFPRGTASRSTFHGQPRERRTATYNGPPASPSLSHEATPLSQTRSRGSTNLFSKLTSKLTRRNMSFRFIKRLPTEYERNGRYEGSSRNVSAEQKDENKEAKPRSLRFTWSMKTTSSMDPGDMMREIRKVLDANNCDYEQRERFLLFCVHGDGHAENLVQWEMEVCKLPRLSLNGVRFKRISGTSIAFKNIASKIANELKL

[12] = biological target: T5, Serine/threonine-protein kinase 17A (Homo sapiens) (UniProt Q9UEE5); assay: Inhibition of recombinant human DRAK1 using KKLNRTLSFAEPG as substrate after 40 mins in presence of [gamma-33ATP] by scintillation counting based radiometry assay; outline: as §1
T5 sequence (whole entry): T2 sequence (Q9UEE5 whole entry)

[13] = biological target: Serine/threonine-protein kinase MARK1 (Homo sapiens) (UniProt Q9P0L2); assay: Inhibition of recombinant human MARK1 (2 to end residues) using KKKVSRSGLYRSPSMPENLNRPR as substrate incubated for 40 mins in presence of [gamma-33ATP] by scintillation counting based radiometry assay
Outline: (§3)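 Eurofins radiometric enzymatic assay with ATP at Km for each kinase. IC50 was derived from a 9-point dose–response curve run in duplicate.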

[14] = biological target: AP2-associated protein kinase 1 (Homo sapiens, UniProt Q2M2I8); assay: Inhibition of human AAK1 using peptide as substrate incubated for 120 mins in presence of [gamma-33ATP] by scintillation counting based radiometry assay; outline: as §1
[15] = biological target: T6, Serine/threonine-protein kinase 17B (Homo sapiens) (UniProt O94768); assay: Inhibition of recombinant human DRAK2 using KKRPQRRYSNVF as substrate after 120 mins in presence of [gamma-33ATP] by scintillation counting based radiometry assay; outline: as §3
T6 sequence (whole entry): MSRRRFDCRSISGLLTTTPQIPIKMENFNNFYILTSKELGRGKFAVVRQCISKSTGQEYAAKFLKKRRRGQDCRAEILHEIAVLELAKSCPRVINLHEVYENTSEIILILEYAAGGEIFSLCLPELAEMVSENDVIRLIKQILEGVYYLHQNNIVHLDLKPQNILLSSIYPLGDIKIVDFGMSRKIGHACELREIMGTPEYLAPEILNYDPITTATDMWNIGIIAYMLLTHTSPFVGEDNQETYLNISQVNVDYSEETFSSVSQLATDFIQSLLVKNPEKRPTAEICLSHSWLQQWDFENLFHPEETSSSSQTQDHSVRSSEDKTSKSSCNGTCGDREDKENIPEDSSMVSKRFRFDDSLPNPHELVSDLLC

[16] = biological target: T7, Macrophage colony-stimulating factor 1 receptor (Homo sapiens, UniProt P07333); assay: Inhibition of NanoLuc-fused CSF1R (unknown origin) expressed in HEK293 cells incubated for 2 hrs by NanoBRET assay; format: cell-based
[17] = biological target: T8, Non-receptor tyrosine-protein kinase TYK2 (Homo sapiens, UniProt P29597); assay: Inhibition of NanoLuc-fused TYK2 (unknown origin) expressed in HEK293 cells incubated for 2 hrs by NanoBRET assay; format: cell-based
Outline: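 Cellular NanoBRET target-engagement assays were run by Carna Biosciences to the manufacturer's protocol. Dose–response was in singlicate, with compounds tested at concentrations up to 10 μM.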

[18] = biological target: T8, Non-receptor tyrosine-protein kinase TYK2; assay: Inhibition of human TYK2 (875 to end residues) using GGMEDIYFEFMGGKKK as substrate measured after 40 mins in presence of [gamma33P]ATP by radiometric scintillation counting method; outline: as §3
[19] = biological target: T7, Macrophage colony-stimulating factor 1 receptor; assay: Inhibition of recombinant human FMS (538 to end residues) using KKKSPGEYVNIEFG as substrate measured after 40 mins in presence of [gamma33P]ATP by radiometric scintillation counting method; outline: as §1
[20] = biological target: T9, MAP/microtubule affinity-regulating kinase 4 (Homo sapiens) (UniProt Q96L34); assay: Inhibition of recombinant full length human MARK4 using KKKVSRSGLYRSPSMPENLNRPR as substrate incubated for 40 mins in presence of [gamma-33ATP] by scintillation counting based radiometry assay; outline: as §3
T9 sequence (whole entry): T1 sequence (Q96L34 whole entry)

[21] = biological target: T4, MAP/microtubule affinity-regulating kinase 3; assay: Inhibition of recombinant full length human MARK3 using KKKVSRSGLYRSP as substrate incubated for 40 mins in presence of [gamma-33ATP] by scintillation counting based radiometry assay; outline: as §3
Target sequence in this assay (P27448 whole entry, looked up, the tested form may be a part): as the sequence (P27448 whole entry, the tested form may be a part) above

[22] = biological target: NUAK family SNF1-like kinase 1 (Homo sapiens) (UniProt O60285); assay: Inhibition of recombinant human ARK5 (2 to end residues) using KKKVSRSGLYRSPSMPENLNRPR as substrate incubated for 40 mins in presence of [gamma-33ATP] by scintillation counting based radiometry assay; outline: as §3
[23] = biological target: Mitogen-activated protein kinase kinase kinase 9 (Homo sapiens) (UniProt P80192); assay: Inhibition of recombinant human MLK1 (134 to 414 residues) using casein as substrate incubated for 40 mins in presence of [gamma-33ATP by scintillation counting based radiometry assay; outline: as §3

Tyrosine-protein kinase JAK2 (Homo sapiens), sequence (O60674 whole entry, the tested form may be a part): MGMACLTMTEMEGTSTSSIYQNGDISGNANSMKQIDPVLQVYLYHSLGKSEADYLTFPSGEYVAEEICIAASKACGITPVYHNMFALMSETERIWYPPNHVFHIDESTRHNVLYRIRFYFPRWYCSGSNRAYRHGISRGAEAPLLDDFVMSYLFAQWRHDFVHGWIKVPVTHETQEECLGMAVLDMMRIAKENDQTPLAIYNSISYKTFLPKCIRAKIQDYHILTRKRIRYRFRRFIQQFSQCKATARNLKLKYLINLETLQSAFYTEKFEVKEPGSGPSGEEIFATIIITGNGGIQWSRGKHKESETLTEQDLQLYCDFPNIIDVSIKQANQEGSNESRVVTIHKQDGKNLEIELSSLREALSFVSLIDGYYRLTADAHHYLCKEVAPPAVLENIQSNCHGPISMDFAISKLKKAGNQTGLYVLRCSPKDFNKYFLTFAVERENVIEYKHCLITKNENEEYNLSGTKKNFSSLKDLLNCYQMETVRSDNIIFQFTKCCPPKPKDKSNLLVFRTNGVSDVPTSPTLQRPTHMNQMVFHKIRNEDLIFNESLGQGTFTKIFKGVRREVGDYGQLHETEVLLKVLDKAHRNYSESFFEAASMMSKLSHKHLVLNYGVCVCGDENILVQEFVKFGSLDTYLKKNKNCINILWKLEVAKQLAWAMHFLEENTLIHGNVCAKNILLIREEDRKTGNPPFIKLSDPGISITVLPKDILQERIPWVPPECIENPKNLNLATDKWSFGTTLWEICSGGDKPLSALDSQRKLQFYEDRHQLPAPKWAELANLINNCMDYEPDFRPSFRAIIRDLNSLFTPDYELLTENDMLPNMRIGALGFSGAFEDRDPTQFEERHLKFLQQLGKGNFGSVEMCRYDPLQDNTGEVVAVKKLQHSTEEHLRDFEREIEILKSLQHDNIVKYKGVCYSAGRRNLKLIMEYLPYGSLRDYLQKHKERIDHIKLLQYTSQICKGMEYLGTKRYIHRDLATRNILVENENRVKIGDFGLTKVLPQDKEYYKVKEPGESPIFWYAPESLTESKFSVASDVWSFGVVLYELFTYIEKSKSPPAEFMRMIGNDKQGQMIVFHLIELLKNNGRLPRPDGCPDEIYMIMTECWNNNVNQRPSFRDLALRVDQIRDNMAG
T7 sequence (P07333 whole entry, the tested form may be a part): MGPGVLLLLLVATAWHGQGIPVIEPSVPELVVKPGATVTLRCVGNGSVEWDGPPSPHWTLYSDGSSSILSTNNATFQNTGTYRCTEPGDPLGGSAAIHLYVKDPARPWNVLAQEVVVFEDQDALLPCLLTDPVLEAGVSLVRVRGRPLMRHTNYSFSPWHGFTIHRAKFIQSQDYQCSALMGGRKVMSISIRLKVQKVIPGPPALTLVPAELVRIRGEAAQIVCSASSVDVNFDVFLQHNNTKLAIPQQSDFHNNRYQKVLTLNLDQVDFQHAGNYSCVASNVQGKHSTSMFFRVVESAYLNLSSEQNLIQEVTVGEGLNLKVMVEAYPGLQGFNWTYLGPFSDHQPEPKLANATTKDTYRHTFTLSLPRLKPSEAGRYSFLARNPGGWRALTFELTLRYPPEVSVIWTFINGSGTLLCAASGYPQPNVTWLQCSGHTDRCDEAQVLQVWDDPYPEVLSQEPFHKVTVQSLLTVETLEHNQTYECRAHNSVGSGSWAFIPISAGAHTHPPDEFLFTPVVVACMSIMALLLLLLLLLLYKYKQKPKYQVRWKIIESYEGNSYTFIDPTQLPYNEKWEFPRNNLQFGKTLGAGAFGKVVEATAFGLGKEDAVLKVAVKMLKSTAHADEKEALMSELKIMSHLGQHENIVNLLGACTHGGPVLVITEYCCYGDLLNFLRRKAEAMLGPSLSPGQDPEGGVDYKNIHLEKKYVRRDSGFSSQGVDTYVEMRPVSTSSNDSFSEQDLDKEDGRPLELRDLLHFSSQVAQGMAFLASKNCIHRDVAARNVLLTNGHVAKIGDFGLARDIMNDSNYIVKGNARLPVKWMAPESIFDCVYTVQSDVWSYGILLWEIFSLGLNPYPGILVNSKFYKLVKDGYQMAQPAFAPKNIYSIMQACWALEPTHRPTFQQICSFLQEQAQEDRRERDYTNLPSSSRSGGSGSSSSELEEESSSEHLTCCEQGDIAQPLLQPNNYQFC
Serine/threonine-protein kinase MARK1 (Homo sapiens), sequence (Q9P0L2 whole entry, looked up): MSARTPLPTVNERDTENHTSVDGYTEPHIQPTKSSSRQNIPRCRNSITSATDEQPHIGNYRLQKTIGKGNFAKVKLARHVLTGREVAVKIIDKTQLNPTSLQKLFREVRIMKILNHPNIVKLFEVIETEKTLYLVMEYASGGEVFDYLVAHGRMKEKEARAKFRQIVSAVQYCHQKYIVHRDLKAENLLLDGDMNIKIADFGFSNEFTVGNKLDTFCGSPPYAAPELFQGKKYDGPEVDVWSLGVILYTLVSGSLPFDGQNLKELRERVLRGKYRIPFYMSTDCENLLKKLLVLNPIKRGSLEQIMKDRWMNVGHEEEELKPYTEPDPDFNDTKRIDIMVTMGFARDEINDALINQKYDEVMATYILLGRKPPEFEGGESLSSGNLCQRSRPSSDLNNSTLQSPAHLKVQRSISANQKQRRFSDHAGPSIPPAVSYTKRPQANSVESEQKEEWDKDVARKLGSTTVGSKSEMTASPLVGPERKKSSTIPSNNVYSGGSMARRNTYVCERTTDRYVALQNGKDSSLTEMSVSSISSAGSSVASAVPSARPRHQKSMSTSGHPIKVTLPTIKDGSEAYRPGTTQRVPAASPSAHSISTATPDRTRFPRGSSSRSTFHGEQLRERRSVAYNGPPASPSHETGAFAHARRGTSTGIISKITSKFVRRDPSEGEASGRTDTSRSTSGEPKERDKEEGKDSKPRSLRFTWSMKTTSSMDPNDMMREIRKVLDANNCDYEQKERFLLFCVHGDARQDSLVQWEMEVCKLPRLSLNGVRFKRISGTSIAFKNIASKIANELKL
T8 sequence (P29597 whole entry, the tested form may be a part): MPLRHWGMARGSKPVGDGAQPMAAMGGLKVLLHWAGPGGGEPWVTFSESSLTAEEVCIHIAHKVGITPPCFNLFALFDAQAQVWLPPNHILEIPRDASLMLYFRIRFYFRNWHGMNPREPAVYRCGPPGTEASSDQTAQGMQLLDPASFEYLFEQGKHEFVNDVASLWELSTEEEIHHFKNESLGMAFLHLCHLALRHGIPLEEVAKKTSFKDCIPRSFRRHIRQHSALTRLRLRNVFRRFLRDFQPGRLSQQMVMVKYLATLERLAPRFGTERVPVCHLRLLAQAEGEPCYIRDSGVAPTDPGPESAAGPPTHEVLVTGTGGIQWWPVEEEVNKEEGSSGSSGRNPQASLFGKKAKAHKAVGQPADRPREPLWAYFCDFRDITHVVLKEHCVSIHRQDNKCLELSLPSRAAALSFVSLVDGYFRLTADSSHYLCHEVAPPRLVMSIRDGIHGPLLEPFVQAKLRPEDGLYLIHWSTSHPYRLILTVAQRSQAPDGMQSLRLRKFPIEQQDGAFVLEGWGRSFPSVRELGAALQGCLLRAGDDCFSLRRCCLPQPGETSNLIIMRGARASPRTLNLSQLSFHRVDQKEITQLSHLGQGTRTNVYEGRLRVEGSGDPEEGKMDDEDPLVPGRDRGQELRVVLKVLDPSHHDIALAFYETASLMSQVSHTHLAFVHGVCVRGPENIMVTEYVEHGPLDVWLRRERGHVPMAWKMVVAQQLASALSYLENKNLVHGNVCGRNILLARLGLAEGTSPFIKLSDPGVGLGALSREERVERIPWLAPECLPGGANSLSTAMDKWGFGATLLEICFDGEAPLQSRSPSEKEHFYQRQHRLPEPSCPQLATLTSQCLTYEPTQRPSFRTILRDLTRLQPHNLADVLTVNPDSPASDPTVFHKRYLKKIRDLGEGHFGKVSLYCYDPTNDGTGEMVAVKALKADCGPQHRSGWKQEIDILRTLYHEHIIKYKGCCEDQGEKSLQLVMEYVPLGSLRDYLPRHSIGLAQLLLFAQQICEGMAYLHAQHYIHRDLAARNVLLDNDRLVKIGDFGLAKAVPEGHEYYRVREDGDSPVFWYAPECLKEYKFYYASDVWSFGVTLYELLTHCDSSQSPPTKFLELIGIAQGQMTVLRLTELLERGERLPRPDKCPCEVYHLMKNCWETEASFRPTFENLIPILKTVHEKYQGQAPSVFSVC

| SMILES | Kinetic solubility [2] [µM] | Peff [3] | IC50 [5] [µM] | IC50 [6] [µM] | IC50 [9] [µM] | % control [10] [%] | IC50 [11] [µM] | inhibition [13] | also measured |
| --- | --- | --- | --- | --- | --- | --- | --- | --- | --- |
| NS(=O)(=O)c1ccc(CNc2nc(Nc3cccc(NC(=O)N4CCCC4)c3)ncc2C2CC2)cc1 | 85.6 | 2.6 10^-6 cm/s | > 10 | > 10 | > 10 | 107 | > 10 | – | IC50 [1]: 0.128 µM; IC50 [4]: 0.477 µM; % control [7]: 61%; IC50 [8]: 2.92 µM |
| Cc1nn(CC(F)(F)F)cc1Nc1ncc(Br)c(NCCCNC(=O)C2CCC2)n1 | 40.3 | 3.73 10^-6 cm/s | 3.54 | 0.126 | 0.321 | – | > 10 | Active | inhibition [12]: Active; inhibition [14]: Active; inhibition [15]: Active |
| NS(=O)(=O)c1ccc(CNc2ccnc(Nc3cccc(NC(=O)N4CCCC4)c3)n2)cc1 | 147 | – | > 10 | > 10 | > 10 | 62 | > 10 | – | IC50 [16]: > 10 µM; IC50 [17]: > 10 µM; IC50 [18]: 0.033 µM; Peff ([3]; BLD = below limit of detection): Bld; IC50 [19]: 0.305 µM |
| c1cc(CN2CCOCC2)cc(Nc2ncc(C3CC3)c(NCCc3c[nH]cn3)n2)c1 | – | 5.61 10^-7 cm/s | 0.808 | 3.62 | > 10 | – | 4.01 | Active | inhibition [20]: Active; inhibition [21]: Active; inhibition [22]: Active; Kinetic_solubility [2]: 173.6 µM; inhibition [23]: Active |
